Reference: ChEMBL document CHEMBL5356941, “Synthesis, activity and metabolic stability of propan-2-one substituted tetrazolylalkanoic acids as dual inhibitors of cytosolic phospholipase A2α and fatty acid amide hydrolase” (RSC Med Chem, 2023)
Converted amounts (≈) assume the structure as drawn.

Columns and labels:
[1] = Inhibition of porcine platelets cPLA2 alpha using 1-stearoyl-2-arachidonoyl-sn-glycero-3-phosphocholine as substrate incubated for 60 mins by RP-HPLC analysis; parameters: species or system Sus scrofa
Outline: (§1)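 Stopped with acetonitrile/methanol/0.1 M EDTA containing internal standard and NDGA; released arachidonic acid measured by RP-HPLC, UV 200 nm, after online SPE, with vs without compound. IC50s are means of at least two independent determinations.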

[2] = Lipophilicity, logP of compound by RP-HPLC analysis; format: physicochemical
[3] = target: T1, Fatty-acid amide hydrolase 1 (Rattus norvegicus, UniProt P97612); assay: Inhibition of rat brain microsome FAAH using N-(2-hydroxyethyl)-4-pyren-1-ylbutanamide as substrate incubated for 60 mins by RP-HPLC analysis; format: microsomes
T1 sequence (P97612 whole entry): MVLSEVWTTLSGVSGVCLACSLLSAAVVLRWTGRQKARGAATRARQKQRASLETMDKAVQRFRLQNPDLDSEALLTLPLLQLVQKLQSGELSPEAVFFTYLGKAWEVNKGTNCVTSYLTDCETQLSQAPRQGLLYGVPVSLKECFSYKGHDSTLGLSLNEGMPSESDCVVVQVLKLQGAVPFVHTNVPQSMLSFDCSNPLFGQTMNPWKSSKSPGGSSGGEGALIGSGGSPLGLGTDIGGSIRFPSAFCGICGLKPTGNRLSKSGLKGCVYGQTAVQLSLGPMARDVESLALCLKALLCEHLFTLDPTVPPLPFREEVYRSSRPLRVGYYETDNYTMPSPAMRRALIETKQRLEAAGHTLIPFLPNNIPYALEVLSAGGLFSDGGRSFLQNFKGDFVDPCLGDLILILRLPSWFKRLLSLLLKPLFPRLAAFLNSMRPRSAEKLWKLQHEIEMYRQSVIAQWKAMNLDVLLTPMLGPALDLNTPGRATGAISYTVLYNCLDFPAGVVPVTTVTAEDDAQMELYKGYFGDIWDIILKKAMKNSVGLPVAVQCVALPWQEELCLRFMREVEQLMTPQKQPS

[4] = Metabolic stability in rat liver S9 fraction assessed as parent compound remaining at 20 uM after 30 mins in presence of NADPH by RP-HPLC analysis; format: ADME, subcellular; conditions: read-out: Stability
Outline: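 Compounds (final 20 μM) incubated aerobically with rat liver S9 fraction with or without NADPH (final 1 mM); stopped after 30 min. Percent parent remaining measured by reversed-phase HPLC with UV or MS detection; means of independent duplicates.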

[5] = tested on: Platelet; assay: Inhibition of porcine platelets cPLA2 alpha at 10 uM using 1-stearoyl-2-arachidonoyl-sn-glycero-3-phosphocholine as substrate incubated for 60 mins by RP-HPLC analysis relative to control; format: cell-based; conditions: Sus scrofa; outline: as §1
[6] = target: T2, Cytosolic phospholipase A2 (Homo sapiens, UniProt P47712); assay: Inhibition of cPLA2 alpha (unknown origin)
T2 sequence (P47712 whole entry): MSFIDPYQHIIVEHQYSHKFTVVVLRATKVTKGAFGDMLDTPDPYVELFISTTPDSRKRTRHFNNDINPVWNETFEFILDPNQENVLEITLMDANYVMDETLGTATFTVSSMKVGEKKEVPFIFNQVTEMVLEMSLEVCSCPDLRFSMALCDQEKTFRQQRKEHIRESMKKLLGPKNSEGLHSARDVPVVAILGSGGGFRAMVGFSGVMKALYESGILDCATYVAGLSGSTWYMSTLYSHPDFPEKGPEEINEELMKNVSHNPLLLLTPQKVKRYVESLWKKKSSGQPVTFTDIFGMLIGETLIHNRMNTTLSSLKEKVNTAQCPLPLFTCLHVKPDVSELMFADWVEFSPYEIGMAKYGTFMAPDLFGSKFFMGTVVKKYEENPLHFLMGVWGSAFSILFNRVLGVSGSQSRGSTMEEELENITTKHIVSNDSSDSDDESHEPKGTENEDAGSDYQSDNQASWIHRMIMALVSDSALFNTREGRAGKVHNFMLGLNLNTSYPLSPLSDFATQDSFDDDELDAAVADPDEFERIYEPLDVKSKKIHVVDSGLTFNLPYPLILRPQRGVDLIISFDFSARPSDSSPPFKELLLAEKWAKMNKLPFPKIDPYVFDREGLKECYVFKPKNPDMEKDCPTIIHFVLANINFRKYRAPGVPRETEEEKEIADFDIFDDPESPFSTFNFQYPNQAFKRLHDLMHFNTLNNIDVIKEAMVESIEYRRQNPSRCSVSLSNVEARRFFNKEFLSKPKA
Outline: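 Stopped with acetonitrile/methanol/0.1 M EDTA containing internal standard and NDGA. Released arachidonic acid quantified by reversed-phase HPLC, UV 200 nm, after online SPE; IC50 as mean of ≥2 independent determinations.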

[7] = Aqueous solubility of the compound in PBS at pH 7.4 incubated for 20 hrs by RP-HPLC analysis; format: physicochemical; conditions: buffer, pH 7.4, 20 h
Outline: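 Thermodynamic solubility: 1 mg test compound in 2 mL PBS (0.01 M, pH 7.4), bath-sonicated 10 min, shaken 20 h at room temperature, centrifuged; acetonitrile added to an aliquot of clear supernatant and dissolved compound quantified by reversed-phase HPLC with UV at 240 nm.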

[8] = target: T3, Fatty-acid amide hydrolase 1 (Rattus norvegicus) (UniProt P97612); assay: Inhibition of rat brain microsome FAAH at 10 uM using N-(2-hydroxyethyl)-4-pyren-1-ylbutanamide as substrate incubated for 60 mins by RP-HPLC analysis relative to control; format: microsomes
T3 sequence (whole entry): T1 sequence (P97612 whole entry)
Outline: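 Rat brain microsomes incubated with N-(2-hydroxyethyl)-4-pyren-1-ylbutanamide (final 100 μM) in PBS containing 0.20% Triton X-100. Reaction stopped after 60 min with acetonitrile/methanol containing 6-pyren-1-ylhexanoic acid as internal standard; released 4-pyren-1-ylbutanoic acid quantified by reversed-phase HPLC with fluorescence detection, with vs without compound. IC50s are means of at least two independent determinations.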

Row | Structure (SMILES) | IC50 [1] | IC50 [3] | remaining at 0.5 h, 20 µM [4] | also measured
1 | O=C(O)CCc1nnn(CC(=O)C2CCc3cc(-c4ccccc4)ccc3O2)n1 (stereo not drawn) | > 10000 nM | 94 nM | < 5% | inhibition [5]: 34%
2 | CC(Oc1ccc(Oc2ccccc2)cc1)C(=O)Cn1cc(CCC(=O)O)nn1 (stereo not drawn) | 3100 nM | 170 nM | 29% | 
3 | CC(C)Cc1ccc(C(C)C(=O)O)cc1 (stereo not drawn) [IBUPROFEN] |  |  |  | logP [2]: 3.2
4 | CC(Oc1ccc(Oc2ccccc2)cc1)C(=O)Cn1nnnc1CCCC(=O)O (stereo not drawn) | 4800 nM | 170 nM | 71% | 
5 | CC(Oc1ccc(Oc2ccccc2)cc1)C(=O)Cn1nnc(CCCC(=O)O)n1 (stereo not drawn) | 730 nM | 43 nM | < 5% | 
6 | CCCCCCCCc1ccc(OCC(=O)Cn2ccc3cc(C(=O)O)ccc32)cc1 |  |  |  | IC50 [6]: 24 nM
7 | O=C(O)CCc1cn(CC(=O)COc2ccc(Oc3ccccc3)cc2)nn1 | 850 nM | 130 nM | < 5% | 
8 | CCCCCCCCCCOc1ccc(OCC(=O)COc2ccc(C(=O)O)cc2)cc1 |  |  |  | IC50 [6]: 7 nM
9 | O=C(O)CCc1nnnn1CC(=O)COc1ccc(Oc2ccccc2)cc1 | 3000 nM | 2100 nM | 52% | 
10 | CC(Oc1ccc(Oc2ccccc2)cc1)C(=O)Cn1nnnc1CCC(=O)O (stereo not drawn) | > 10000 nM | 880 nM | 86% | inhibition [5]: 39%
11 | O=C(O)CCCc1nnnn1CC(=O)COc1ccc(Oc2ccccc2)cc1 | 3300 nM | 170 nM | 36% | 
12 | COc1ccc2c(c1)c(CC(=O)O)c(C)n2C(=O)c1ccc(Cl)cc1 [INDOMETHACIN] |  |  |  | solubility [7]: 246 µg/mL (≈ 688 µM)
13 | CCCCCCOc1ccc(OCC(=O)C(C)n2nnc(CCCC(=O)O)n2)cc1 (stereo not drawn) | 250 nM | 750 nM |  | 
14 | CC(Oc1ccc(Oc2ccccc2)cc1)C(=O)Cn1nnc(CCC(=O)O)n1 (stereo not drawn) | 540 nM | 44 nM | < 5% | 

Second part, led by results:

Row | IC50 [1] | IC50 [3] | remaining at 0.5 h, 20 µM [4] | Structure (SMILES) | also measured
15 | 19 nM |  |  | CCCCCCCCc1ccc(OCC(=O)Cn2nnc(CCC(=O)O)n2)cc1 | logP [2]: 5.5
16 | 280 nM | 54 nM | < 5% | O=C(O)CCCc1nnn(CC(=O)COc2ccc(Oc3ccccc3)cc2)n1 | 
17 | 170 nM | 54 nM | < 5% | O=C(O)CCc1nnn(CC(=O)COc2ccc(Oc3ccccc3)cc2)n1 | logP [2]: 2.2
18 | 36 nM | 23 nM |  | CCCCCCc1ccc(OCC(=O)Cn2nnc(CCC(=O)O)n2)cc1 | logP [2]: 4.2
19 | 190 nM | 34 nM |  | CCCCCCOc1ccc(OC(C)C(=O)Cn2nnc(CCC(=O)O)n2)cc1 (stereo not drawn) | 
20 | 500 nM | 34 nM |  | CCCCCCOc1ccc(OC(C)C(=O)Cn2nnc(CCCC(=O)O)n2)cc1 (stereo not drawn) | 
21 | 260 nM | 27 nM |  | CCCCc1ccc(OCC(=O)Cn2nnc(CCC(=O)O)n2)cc1 | logP [2]: 3
22 | 47 nM | 32 nM |  | CCCCCCOc1ccc(OCC(=O)Cn2nnc(CCC(=O)O)n2)cc1 | logP [2]: 3.7
23 | 45 nM | 32 nM |  | CC(C)CCCOc1ccc(OCC(=O)Cn2nnc(CCC(=O)O)n2)cc1 | logP [2]: 3.6
24 | 180 nM | > 10000 nM |  | CCCCCCOc1ccc(OCC(=O)C(C)n2nnc(CCC(=O)O)n2)cc1 (stereo not drawn) | inhibition [8]: 31%
